For 23 molecules, inhibition of growth, IC50 and Ratio IC50 results are on record in ChEMBL document CHEMBL4706541, “Design and synthesis of 1H-indazole-3-carboxamide derivatives as potent and selective PAK1 inhibitors with anti-tumour migration and invasion activities” (Eur J Med Chem, 2020).

One assay has as its system HCT-116. As to the kind of experiment: Antiproliferative activity against human HCT-116 cells assessed as growth inhibition at 1 uM after 72 hrs by Cell Titer-Glo assay relative to control. Type of assay: functional. Particulars: read-out: GI. The gist of the method: (§1)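 Cells kept at 37 °C in 5% CO2 and plated at 4000 per well. Treated with compound for 72 h. Viability read by CellTiter-Glo luminescence. Each compound run in duplicate, data as means ± SD.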

In assay [1] the target is T1, Serine/threonine-protein kinase PAK 1 (Homo sapiens, UniProt Q13153). As to the kind of experiment: Inhibition of full length recombinant human N-terminal GST/His6-tagged PAK1 expressed in sf9 insect cells using tetra LRRWSLG as substrate preincubated for 20 min followed by [gamma33P]ATP addition and measured after 120 mins by Hotspot assay.
The test system of another assay is MDA-MB-231. As to the kind of experiment: Antiproliferative activity against human MDA-MB-231 cells assessed as growth inhibition at 1 uM after 72 hrs by Cell Titer-Glo assay relative to control. In kind it is functional. Particulars: read-out: GI. In outline: as §1
For orientation: In ATP-based viability assays light output follows the ATP content of the culture.

Assay [2] deals with Voltage-gated inwardly rectifying potassium channel KCNH2 (Homo sapiens, UniProt Q12809). The assay is described as follows: Inhibition of human ERG.
For another assay, the species on record is Homo sapiens. As to the kind of experiment: Selectivity index ratio of IC50 for inhibition of human PAK4 to IC50 for human PAK1. In outline: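 Compound tested from 10 µM in 3-fold serial dilutions in the HotSpot radiometric assay, with 20 min preincubation, 10 µM ATP/33P-ATP and 120 min at 25 °C. Filter-binding gives IC50. Selectivity is expressed as the PAK4 IC50 divided by the PAK1 IC50.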

Assay [3] deals with Serine/threonine-protein kinase PAK 4 (Homo sapiens, UniProt O96013). As to the kind of experiment: Inhibition of full length recombinant human N-terminal GST/His6-tagged PAK4 expressed in baculovirus infected sf9 insect cells using tetra LRRWSLG as substrate preincubated for 20 min followed by [gamma33P]ATP addition and measured after 120 mins by Hotspot assay.
The target in assay [4] is T1, Serine/threonine-protein kinase PAK 1. As to the kind of experiment: Inhibition of PAK1 (unknown origin).

By IC50 is commonly meant the concentration that gives 50% inhibition.

Sequence of Voltage-gated inwardly rectifying potassium channel KCNH2 (Q12809 whole entry): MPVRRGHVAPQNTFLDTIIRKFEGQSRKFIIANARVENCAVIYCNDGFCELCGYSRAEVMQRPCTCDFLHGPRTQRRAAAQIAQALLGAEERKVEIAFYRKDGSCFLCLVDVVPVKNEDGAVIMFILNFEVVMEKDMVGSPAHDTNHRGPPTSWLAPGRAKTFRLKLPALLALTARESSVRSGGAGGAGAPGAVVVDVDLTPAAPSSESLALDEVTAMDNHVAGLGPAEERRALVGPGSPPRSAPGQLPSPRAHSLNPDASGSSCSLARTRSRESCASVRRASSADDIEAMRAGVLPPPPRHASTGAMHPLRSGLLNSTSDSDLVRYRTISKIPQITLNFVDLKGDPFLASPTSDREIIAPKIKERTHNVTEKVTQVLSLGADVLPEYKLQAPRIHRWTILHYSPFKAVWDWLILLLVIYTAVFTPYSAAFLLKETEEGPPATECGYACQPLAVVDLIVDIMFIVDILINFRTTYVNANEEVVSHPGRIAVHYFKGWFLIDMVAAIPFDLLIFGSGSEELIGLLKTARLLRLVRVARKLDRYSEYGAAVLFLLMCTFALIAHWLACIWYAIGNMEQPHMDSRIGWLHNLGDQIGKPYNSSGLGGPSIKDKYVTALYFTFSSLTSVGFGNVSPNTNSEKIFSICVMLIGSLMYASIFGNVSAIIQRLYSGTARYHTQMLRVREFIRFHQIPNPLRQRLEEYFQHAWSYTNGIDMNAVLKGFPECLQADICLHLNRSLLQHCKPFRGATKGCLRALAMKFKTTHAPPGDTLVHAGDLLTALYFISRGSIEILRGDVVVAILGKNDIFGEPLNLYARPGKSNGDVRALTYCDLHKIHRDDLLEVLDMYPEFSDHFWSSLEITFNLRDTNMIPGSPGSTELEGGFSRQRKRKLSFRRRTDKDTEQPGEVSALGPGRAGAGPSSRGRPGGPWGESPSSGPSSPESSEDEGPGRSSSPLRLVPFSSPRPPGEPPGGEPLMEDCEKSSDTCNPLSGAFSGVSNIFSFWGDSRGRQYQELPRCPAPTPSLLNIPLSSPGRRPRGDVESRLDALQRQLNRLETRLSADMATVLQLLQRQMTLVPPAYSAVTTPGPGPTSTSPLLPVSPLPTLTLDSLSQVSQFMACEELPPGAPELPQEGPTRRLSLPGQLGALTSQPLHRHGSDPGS
Sequence of Serine/threonine-protein kinase PAK 4 (O96013 whole entry): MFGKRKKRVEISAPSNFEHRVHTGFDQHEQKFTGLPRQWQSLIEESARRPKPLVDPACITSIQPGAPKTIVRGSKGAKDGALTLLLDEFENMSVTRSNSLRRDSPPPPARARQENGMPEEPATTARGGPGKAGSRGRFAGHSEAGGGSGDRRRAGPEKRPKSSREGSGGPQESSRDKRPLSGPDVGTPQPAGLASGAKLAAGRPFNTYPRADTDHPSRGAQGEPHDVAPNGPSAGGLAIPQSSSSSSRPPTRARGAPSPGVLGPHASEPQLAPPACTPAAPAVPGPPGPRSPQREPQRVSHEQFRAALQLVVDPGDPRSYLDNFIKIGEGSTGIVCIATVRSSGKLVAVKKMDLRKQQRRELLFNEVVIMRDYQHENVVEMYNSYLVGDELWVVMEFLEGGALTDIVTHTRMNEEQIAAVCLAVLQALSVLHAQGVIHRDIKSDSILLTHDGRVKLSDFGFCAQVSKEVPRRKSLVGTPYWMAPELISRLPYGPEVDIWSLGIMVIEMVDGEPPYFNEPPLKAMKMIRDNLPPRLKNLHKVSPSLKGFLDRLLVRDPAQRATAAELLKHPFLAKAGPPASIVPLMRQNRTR
T1 sequence (Q13153 whole entry): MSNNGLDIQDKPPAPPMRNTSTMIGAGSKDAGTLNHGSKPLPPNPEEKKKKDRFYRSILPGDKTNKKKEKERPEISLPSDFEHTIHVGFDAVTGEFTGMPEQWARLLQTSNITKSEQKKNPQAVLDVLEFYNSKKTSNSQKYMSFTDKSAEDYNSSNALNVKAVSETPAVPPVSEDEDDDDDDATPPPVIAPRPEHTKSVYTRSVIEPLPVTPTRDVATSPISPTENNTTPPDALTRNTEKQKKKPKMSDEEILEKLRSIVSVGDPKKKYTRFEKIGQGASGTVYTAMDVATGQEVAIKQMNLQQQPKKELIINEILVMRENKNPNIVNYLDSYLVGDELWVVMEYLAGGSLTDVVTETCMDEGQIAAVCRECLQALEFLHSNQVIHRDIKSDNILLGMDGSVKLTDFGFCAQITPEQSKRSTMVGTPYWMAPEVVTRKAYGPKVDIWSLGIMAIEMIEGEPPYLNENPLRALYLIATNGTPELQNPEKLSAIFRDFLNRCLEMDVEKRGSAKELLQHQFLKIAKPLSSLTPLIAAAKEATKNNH

As for `CNC(=O)c1n[nH]c2cc(-c3ccc(-c4cncc(C)n4)cc3Cl)ccc12`, the inhibition of growth at 1 µM with HCT-116 is 11.5%; in the assay on MDA-MB-231 it was 15.3%. Besides, the IC50 in assay [1] amounted to 159 nM.
For the molecule `Cc1cncc(-c2ccc(-c3ccc4c(C(=O)NCC5CC5)n[nH]c4c3)c(Cl)c2)n1`, the IC50 in assay [1] turned out to be 777 nM.
In the case of `Cc1cccn(-c2ccc(-c3ccc4c(C(=O)Nc5ccncc5)n[nH]c4c3)c(Cl)c2)c1=O`, the inhibition of growth at 1 µM came out at 4.41% in the assay on HCT-116 and 6.59% with MDA-MB-231. Moreover, in assay [1], the IC50 turned out to be 16 nM.
The like results for `Cc1cccn(-c2ccc(-c3ccc4c(C(=O)NCC5CCN(C)CC5)n[nH]c4c3)c(Cl)c2)c1=O` were, in that order, 20.1%, 18.4% and 22 nM.
`CN[C@@H]1C[C@H]2O[C@@](C)([C@@H]1OC)n1c3ccccc3c3c4c(c5c6ccccc6n2c5c31)C(=O)NC4` displayed an IC50 in assay [2] of 90400 nM.
Consider `Cc1cccn(-c2ccc(-c3ccc4c(C(=O)NCCO)n[nH]c4c3)c(Cl)c2)c1=O`, for which the inhibition of growth at 1 µM in the assay on HCT-116 was 19.2%; in the assay on MDA-MB-231, 17.4%. Besides, the IC50 in assay [1] was determined as 66 nM.
As for `CCNC(=O)c1n[nH]c2cc(-c3ccc(-n4cccc(C)c4=O)cc3Cl)ccc12`, the inhibition of growth at 1 µM in the assay with HCT-116 was 9.37%; in the assay on MDA-MB-231, 10.2%. Besides, the IC50 in assay [1] is 45 nM; in assay [3] it was over 10000 nM; in assay [2] it was 90400 nM. In the assay listed under Homo sapiens, the Ratio IC50 was over 200.
In the case of `Cc1nc(Nc2n[nH]c3c2CN(C(=O)N[C@H](CN(C)C)c2ccccc2)C3(C)C)c2sccc2n1` [PF-03758309], the values for the inhibition of growth at 1 µM with HCT-116 and with MDA-MB-231 were 83.2% and 62.6%, respectively. Moreover, inhibition in assay [2] was half-maximal at 41100 nM (IC50).
`Cc1cccn(-c2ccc(-c3ccc4c(C(=O)NCCc5ccncc5)n[nH]c4c3)c(Cl)c2)c1=O`: the inhibition of growth at 1 µM in the assay on HCT-116 is 15.3%; in the assay with MDA-MB-231, 8.42%. Moreover, in assay [1], the IC50 is 21 nM.
Regarding `Cc1cccn(-c2ccc(-c3ccc4c(C(=O)NCc5ccccc5)n[nH]c4c3)c(Cl)c2)c1=O`, the inhibition of growth at 1 µM in the assay with HCT-116 was found to be 13.2%; in the assay with MDA-MB-231, 9.66%. Also, in assay [1], the IC50 was 92 nM.
Turning to `Cc1cccn(-c2ccc(-c3ccc4c(C(=O)NC5CCOCC5)n[nH]c4c3)c(Cl)c2)c1=O`, the figures for the inhibition of growth at 1 µM in the assay on HCT-116 and with MDA-MB-231 were 7.91% and 19.2%, respectively. In addition, the IC50 in assay [1] was found to be 744 nM.
Consider `Cc1cccc(-c2ccc(-c3ccc4c(C(=O)NCC5CC5)n[nH]c4c3)c(Cl)c2)n1`, for which the IC50 in assay [1] was found to be 229 nM.
Regarding `Cc1cccn(-c2ccc(-c3ccc4c(C(=O)N5CCCC5)n[nH]c4c3)c(Cl)c2)c1=O`, in assay [1], the IC50 is over 10000 nM.
Still for that read-out and setting: as for `Cc1cccn(-c2ccc(-c3ccc4c(C(=O)N5CCOCC5)n[nH]c4c3)c(Cl)c2)c1=O`, the figure is over 10000 nM.
For the molecule `CNC(=O)c1n[nH]c2cc(-c3ccc(-n4cccc(C)c4=O)cc3Cl)ccc12`, the inhibition of growth at 1 µM in the assay with HCT-116 was 17.2%; in the assay on MDA-MB-231, 13.2%. In addition, the IC50 in assay [1] is 16 nM; in assay [3], over 10000 nM.
As for `Cc1cccn(-c2ccc(-c3ccc4c(C(=O)NCC5CC5)n[nH]c4c3)c(Cl)c2)c1=O`, the inhibition of growth at 1 µM was 10.8% in the assay on HCT-116 and 6.87% in the assay with MDA-MB-231. The IC50 in assay [1] was 34 nM; in assay [3], over 10000 nM.
As to `Cc1cccn(-c2ccc(-c3ccc4c(C(=O)NCC5CCOCC5)n[nH]c4c3)c(Cl)c2)c1=O`, the inhibition of growth at 1 µM in the assay with HCT-116 was determined as 16.2%; in the assay with MDA-MB-231, 9.45%. Besides, the IC50 in assay [1] worked out at 42 nM.
The like results for `COCCNC(=O)c1n[nH]c2cc(-c3ccc(-n4cccc(C)c4=O)cc3Cl)ccc12` were, in that order, 10.3%, 3.07% and 71 nM.
Turning to `O=C(NCC1CC1)c1n[nH]c2cc(-c3ccc(-n4ccccc4=O)cc3Cl)ccc12`, the IC50 in assay [1] is 590 nM.
On the same count and under the same terms, the result for `CNC(=O)c1n[nH]c2cc(-c3ccc(-n4ccccc4=O)cc3Cl)ccc12` reads 330 nM; that for `Cc1cccn(-c2ccc(-c3ccc4c(C(=O)NC5CCN(C)CC5)n[nH]c4c3)c(Cl)c2)c1=O`, 143 nM.
`CNC(=O)c1n[nH]c2cc(-c3ccccc3Cl)ccc12`: the 50% inhibitory concentration (IC50) in assay [1] and in assay [4] was 5000 nM in each case.
Regarding `CNC(=O)c1n[nH]c2cc(-c3ccc(-c4cccc(C)n4)cc3Cl)ccc12`, the results for the inhibition of growth at 1 µM in the assay on HCT-116 and with MDA-MB-231 were 7.16% and 8.12%, respectively. For the same molecule, in assay [1], the IC50 was 52 nM.
